The source made the active and inactive calls.
What was measured:
K562 [1] = test: Effect on SLC7A8 gene expression in human K562 cells assessed as change in mRNA transcript expression at 10 nM after 48 hrs by DNA microarray analysis relative to control; format: functional
Summary of the method: (§1)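 K562 CML cells (b3a2 Bcr-Abl) in standard ATCC-recommended culture, exposed once to 10 nM conjugate and harvested at 48 h. Untreated controls were also collected at 48 h. Transcripts were profiled on Human Gene 1.0 ST whole-genome oligonucleotide arrays, and each treated level was expressed relative to the untreated control, with a cutoff of at least twofold change.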

K562 [2] = test: Induction of apoptosis in human K562 cells assessed as non-viable necrotic cells at 125 nM after 48 hrs by annexin-V FITC and propidium iodide staining-based FACS analysis; format: functional
Summary of the method: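 K562 cells were exposed to conjugate in culture medium for 48 h, then stained with annexin V-FITC plus propidium iodide. Cell populations were quantified by flow cytometry.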

K562 [3] = test: Downregulation of histone H4C mRNA expression in human K562 cells at 125 nM after 48 hrs by real-time PCR analysis; format: functional, cell-based
Summary of the method: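 K562 cells were treated for 48 h, and H4c and H4e mRNA were measured by one-step real-time RT-PCR. Reverse transcription ran at 50 °C for 10 min, then hot-start activation at 95 °C for 15 min. Cycling was 45 cycles of 95 °C 15 s, 55 °C 30 s and 72 °C 30 s. Levels were normalized to GAPDH mRNA; error bars are SD.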

K562 [4] = test: Effect on HIST1H2BL gene expression in human K562 cells assessed as change in mRNA transcript expression at 10 nM after 48 hrs by DNA microarray analysis relative to control; format: functional
Summary of the method: (§2)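 Transcripts were profiled on Affymetrix GeneChip Human Gene 1.0 ST arrays in K562 cells treated at 10 nM. Treated cells were collected at 6, 12, 24 and 48 h; untreated controls were collected at 48 h. Transcripts changed at least twofold versus control were scored.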

K562 [5] = test: Effect on JUN gene expression in human K562 cells assessed as change in mRNA transcript expression at 10 nM after 48 hrs by DNA microarray analysis relative to control; format: functional; summary of the method: as §1
K562 [6] = test: Effect on HIST1H4H gene expression in human K562 cells assessed as down-regulation of mRNA transcript expression at 10 nM after 48 hrs by DNA microarray analysis relative to control; format: functional; summary of the method: as §1
K562 [7] = test: Effect on DHFR gene expression in human K562 cells assessed as change in mRNA transcript expression at 10 nM after 48 hrs by DNA microarray analysis relative to control; format: functional; summary of the method: as §2

## CC(=O)Nc1cn(C)c(C(=O)Nc2cn(C)c(C(=O)NCCC(=O)Nc3cn(C)c(C(=O)NCCCC(=O)Nc4cc(C(=O)Nc5cn(C)c(C(=O)Nc6ccc7[nH]c(C(=O)N8CC(CCl)c9c8cc(O)c8ccccc98)cc7c6)n5)n(C)c4)n3)n2)n1 (configuration not stated)
K562 [1]
  fold change (FC): >=2
K562 [2]
  Activity: 2.07%
K562 [3]
  Activity: Active
K562 [4]
  fold change (FC): >=2
K562 [5]
  fold change (FC): >=2
K562 [6]
  fold change (FC): 2.11
K562 [7]
  fold change (FC): >=2

— ChEMBL document CHEMBL1157704, “Potent activity against K562 cells by polyamide-seco-CBI conjugates targeting histone H4 genes” (Bioorg Med Chem, 2010)
